# Published values gathered from unrelated publications.
# KIT T670I/V559D: Mast/stem cell growth factor receptor Kit (KIT, Homo sapiens, UniProt P10721, T670I/V559D)
# KIT V559D: Mast/stem cell growth factor receptor Kit (KIT, Homo sapiens, UniProt P10721, V559D)
# KIT L576P: Mast/stem cell growth factor receptor Kit (KIT, Homo sapiens, UniProt P10721, L576P)
# KIT D816V: Mast/stem cell growth factor receptor Kit (KIT, Homo sapiens, UniProt P10721, D816V)
# KIT V559D/V654A: Mast/stem cell growth factor receptor Kit (KIT, Homo sapiens, UniProt P10721, V559D/V654A)
# KIT autoinhibited: Mast/stem cell growth factor receptor Kit, autoinhibited (KIT, Homo sapiens, UniProt P10721)
# KIT: Mast/stem cell growth factor receptor Kit (KIT, Homo sapiens, UniProt P10721)
Structure (SMILES),target,effect on,method,concentration,remaining binding [%]
O=C(NCC1CCOCC1)c1n[nH]cc1NC(=O)c1c(F)cccc1F,KIT T670I/V559D,binding,competition with immobilised ligand,1 µM,100
C[C@H](c1ccc(F)cc1)N(Cc1cccc(C(=O)O)c1)C(=O)c1cnc2ccccc2c1,KIT V559D,cell-free assay,competition with immobilised ligand,1 µM,92
C[C@@H](c1ccc(-n2cnc3c(N)ncnc32)cc1)N1CCc2nn(C)c(Cc3ccccc3)c2C1=O,KIT L576P,binding,competition with immobilised ligand,0.1 µM,17
COc1ccnn2ncc(-c3ccnc(N(C)C)n3)c12,KIT D816V,binding,,1 µM,100
O=C(Nc1cccnn1)N1CCC(=Cc2cccc(Oc3ccc(C(F)(F)F)cn3)c2)CC1,KIT D816V,cell-free assay,competition with immobilised ligand,1 µM,87
CNC(=O)[C@@H]1CC[C@@H](n2c(-c3ccc4cnccc4c3)nc3ccc(C(=O)NCc4cccc(C(N)=O)c4)cc32)C1,KIT T670I/V559D,binding,competition with immobilised ligand,1 µM,100
CN(c1ccnc(CNc2nc(Nc3ccc4c(c3)CC(=O)N4)ncc2C(F)(F)F)n1)S(C)(=O)=O,KIT V559D,cell-free assay,competition with immobilised ligand,1 µM,75
CC1CCCN1c1nccc(-c2cnn3ncccc23)n1 (stereo not shown),KIT D816V,binding,,1 µM,100
COc1ccc2cc(OCC3(C(=O)O)CN(C(=O)c4ccc(F)cc4)C3)ccc2c1,KIT L576P,cell-free assay,competition with immobilised ligand,1 µM,100
COc1cnc(Nc2cccc(S(N)(=O)=O)c2)nc1N1CCN(c2ccccc2)C(=O)C1,KIT L576P,binding,competition with immobilised ligand,1 µM,100
CCN1CCN(Cc2ccc(C(=O)Nc3ccc(C)c(Oc4ccc5c(c4)CC(=O)N5)c3)cc2C(F)(F)F)CC1,KIT V559D/V654A,binding,competition with immobilised ligand,1 µM,24
C[C@@H]1CCN(c2nccc(-c3cnn4ncccc34)n2)C1,KIT autoinhibited,binding,,1 µM,87
CNC(=O)Nc1ccc2c(c1)CC[C@@]21OC(=O)N(CC(=O)N(Cc2ccc(F)cc2)[C@@H](C)C(F)(F)F)C1=O,KIT V559D,cell-free assay,competition with immobilised ligand,1 µM,100
N[C@H]1CCN(c2nccc(-c3cnn4ncccc34)n2)C1,KIT L576P,binding,,1 µM,86
O=C(c1ccc(Nc2ncc(Cl)c(-c3ccc(Cl)s3)n2)cc1)N1CCC(N2CCCC2)CC1,KIT,binding,competition with immobilised ligand,1 µM,0.05
CN(C)c1nccc(-c2cnn3ncccc23)n1,KIT D816V,binding,,1 µM,60
COc1ncc2cc3ccccc3nc2c1C#N,KIT autoinhibited,cell-free assay,competition with immobilised ligand,5 µM,98
O=c1nc(-c2ccccn2)sc2ccccc12,KIT V559D/V654A,binding,competition with immobilised ligand,1 µM,100
O=C(NCCCN1CCOCC1)c1ccc(Nc2ncc(Cl)c(-c3ccc(Cl)s3)n2)cc1,KIT L576P,binding,competition with immobilised ligand,1 µM,2.8
c1cncc(-c2cccc(Nc3nccc(NC4CCCCC4)n3)c2)c1,KIT T670I/V559D,binding,competition with immobilised ligand,10 µM,29
CN(C)c1ncc(F)c(-c2cnn3ncccc23)n1,KIT T670I/V559D,binding,,1 µM,100
O=C(c1ccc(Nc2ncc(Cl)c(-c3cc4ccccc4s3)n2)cc1)N1CCC(N2CCCC2)CC1,KIT,binding,competition with immobilised ligand,1 µM,18
